Here are results for one compound from ChEMBL document CHEMBL3259756 (J Nat Prod, 2014).

The nature of series [1]: Cytotoxicity against P-gp-deficient human Me30966 cells assessed as cell mortality at 5 ug/mL after 24 hrs by trypan blue staining-based flow cytometric analysis. Type of series: ADME. The method, boiled down:
(§1)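 Trypan blue exclusion read by flow cytometry. Cells exposed to voacamine at 0.1, 1.0 or 5.0 μg/mL (in DMSO; DMSO-only cultures as extra control) for 4 or 24 h, resuspended in ice-cold PBS, stained with trypan blue (final 0.8 μM) and analysed at once; % dead cells. Three independent experiments, mean ± SD.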

Series [2] can be described thus: Cytotoxicity against P-gp-deficient human Me30966 cells assessed as effect on cell survival at 0.5 to 1 ug/mL pretreated for 30 mins followed by 1 ug/mL doxorubicin addition measured after 24 hrs by MTT assay relative to doxorubicin-treated cell. Type of series: ADME, cell-based. For orientation: Tetrazolium assays rely on reduction of a dye to a coloured formazan, in cell work by metabolically active cells.

Series [3] concerns the target T1, ATP-dependent translocase ABCB1 (Homo sapiens, UniProt P08183). As to the kind of experiment: Inhibition of p-gp in doxorubicin-resistant human Saos2 cells assessed as increase in doxorubicin uptake at 1 ug/mL after 3 hrs by flow cytometric analysis. Format: cell-based. Particulars: saos-2, 3 h. A digest of the protocol: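 Doxorubicin accumulation by flow cytometry. Osteosarcoma or melanoma cells exposed for 3 h to doxorubicin 1.0 μg/mL alone, with voacamine 1.0 μg/mL, or with cyclosporin A 5.0 μM (control). Cells detached with EDTA/trypsin (10^6 cells/mL), resuspended in ice-cold PBS, 488 nm excitation. Three independent experiments, mean ± SD.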
Background: In flow cytometry, cells or beads pass a laser one at a time.

The target in series [4] is T1, ATP-dependent translocase ABCB1. As to the kind of experiment: Inhibition of p-gp in doxorubicin-resistant human Saos2 cells assessed as intracellular doxorubicin distribution in nuclei at 1 ug/mL after 2 to 3 hrs by laser scanning confocal microscopic analysis. Format: cell-based. Particulars: saos-2. A digest of the protocol:
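Living SAOS-2-DX cells, with SAOS-2-WT for reference, treated with doxorubicin alone or with voacamine or cyclosporin A as in the flow cytometry uptake/efflux protocol. Intracellular, including nuclear, doxorubicin fluorescence located by laser scanning confocal microscopy.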

A short description of series [5]: Cytotoxicity against doxorubicin-resistant human Saos2 cells assessed as cell mortality at 0.1 to 5 ug/mL after 4 hrs by trypan blue staining-based flow cytometric analysis. Particulars: saos-2, 4 h. A digest of the protocol:
as §1

The nature of series [6]: Cytotoxicity against doxorubicin-resistant human Saos2 cells assessed as cell mortality at 5 ug/mL after 24 hrs by trypan blue staining-based flow cytometric analysis. Particulars: saos-2, 24 h. A digest of the protocol: as §1
The nature of series [7]: Cytotoxicity against wild type human Saos2 cells assessed as cell mortality at 5 ug/mL after 24 hrs by trypan blue staining-based flow cytometric analysis. Particulars: saos-2, 24 h. A digest of the protocol: as §1
The nature of series [8]: Cytotoxicity against doxorubicin-resistant human Saos2 cells assessed as effect on cell survival up to 1 ug/mL after 72 hrs by MTT assay. Type of series: cell-based. Particulars: saos-2, 72 h. A digest of the protocol:
(§2)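 MTT survival assay. Cells seeded 24 h beforehand (1 × 10^4 SAOS-2-DX or 5 × 10^3 Me30966 per well). Voacamine 0.5 or 1.0 μg/mL given alone or 30 min before doxorubicin (Me30966: 0.1 or 0.5 μg/mL; SAOS-2-DX: 0.5 or 1.0 μg/mL). Read at 24 h for Me30966 and 72 h for SAOS-2-DX. Three independent experiments, mean ± SD.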

Series [9] concerns the target T1, ATP-dependent translocase ABCB1. Put plainly: Inhibition of p-gp in doxorubicin-resistant human Saos2 cells assessed as increase in intracellular doxorubicin retention at 1 ug/mL after 2 hrs by flow cytometric analysis. Particulars: saos-2, 2 h; call rule not given here. Type of series: cell-based. A digest of the protocol:
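Efflux by flow cytometry. Cells loaded 1 h with 1.0 μg/mL doxorubicin, washed in PBS, then reincubated 2 h at 37 °C in drug-free medium with or without voacamine (1.0 μg/mL) or cyclosporin A (5.0 μM). Detached, resuspended in ice-cold PBS, analysed for retained doxorubicin fluorescence. Three independent experiments, mean ± SD.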

Series [10] can be described thus: Cytotoxicity against wild type human Saos2 cells assessed as cell mortality at 0.1 to 5 ug/mL after 4 hrs by trypan blue staining-based flow cytometric analysis. Particulars: saos-2, 4 h. A digest of the protocol:
as §1

Series [11] can be described thus: Cytotoxicity against P-gp-deficient human Me30966 cells assessed as induction of morphological changes at 1 ug/mL by phase contrast microscopic analysis. Format: ADME, cell-based. A digest of the protocol:
(§3)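 Monolayers viewed by phase contrast microscopy against untreated controls. SAOS-2-DX given 1.0 μg/mL voacamine plus 1.0 μg/mL doxorubicin; Me30966 given 1.0 μg/mL voacamine plus 0.5 μg/mL doxorubicin.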

A short description of series [12]: Cytotoxicity against human AG1522 cells assessed as cell mortality at 0.1 to 5 ug/mL after 4 hrs by trypan blue staining-based flow cytometric analysis. The method, boiled down:
as §1

Series [13] deals with T1, ATP-dependent translocase ABCB1. Put plainly: Inhibition of p-gp in doxorubicin-resistant human Saos2 cells assessed as potentiation of doxorubicin-induced cytotoxicity by measuring cell survival at 0.5 ug/mL pretreated for 30 mins followed by 0.5 ug/mL doxorubicin addition measured after 72 hrs by MTT assay relative to doxorubicin-treated cell. Type of series: cell-based. Particulars: saos-2, 72 h. A digest of the protocol: as §2

For series [14] the target is unchanged. As to the kind of experiment: Inhibition of p-gp in doxorubicin-resistant human Saos2 cells assessed as potentiation of 1 ug/mL doxorubicin-induced cytotoxicity by measuring induction of morphological changes at 1 ug/mL by phase contrast microscopic analysis. Format: cell-based. Particulars: saos-2. A digest of the protocol:
as §3

Series [15] has the same target. Put plainly: Inhibition of p-gp in doxorubicin-resistant human Saos2 cells assessed as potentiation of doxorubicin-induced cytotoxicity by measuring cell survival at 1 ug/mL pretreated for 30 mins followed by 1 ug/mL doxorubicin addition measured after 72 hrs by MTT assay relative to doxorubicin-treated cell. Type of series: cell-based. Particulars: saos-2, 72 h. The method, boiled down:
as §2

Series [16] has the same target. As to the kind of experiment: Inhibition of p-gp in doxorubicin-resistant human Saos2 cells assessed as potentiation of doxorubicin-induced cytotoxicity by measuring cell survival at 0.5 ug/mL pretreated for 30 mins followed by 1 ug/mL doxorubicin addition measured after 72 hrs by MTT assay relative to doxorubicin-treated cell. Particulars: saos-2, 72 h. Format: cell-based. The method, boiled down: as §2

Series [17] can be described thus: Cytotoxicity against doxorubicin-resistant human Saos2 cells assessed as induction of morphological changes at 1 ug/mL by phase contrast microscopic analysis. Particulars: saos-2. Format: cell-based. A digest of the protocol:
as §3

Series [18] in a line: Cytotoxicity against P-gp-deficient human Me30966 cells assessed as cell mortality at 0.1 to 5 ug/mL after 4 hrs by trypan blue staining-based flow cytometric analysis. Type of series: ADME. A digest of the protocol: as §1
Series [19] deals with P-gp (ABCB1) (Homo sapiens, UniProt P08183). Put plainly: Inhibition of p-gp in doxorubicin-resistant human Saos2 cells assessed as potentiation of doxorubicin-induced cytotoxicity by measuring cell survival at 1 ug/mL pretreated for 30 mins followed by 0.5 ug/mL doxorubicin addition measured after 72 hrs by MTT assay relative to doxorubicin-treated cell. Format: cell-based, SAOS-2. Particulars: probe doxorubicin, read-out: Survival. A digest of the protocol: as §2

The nature of series [20]: Cytotoxicity against human AG1522 cells assessed as cell mortality at 5 ug/mL after 24 hrs by trypan blue staining-based flow cytometric analysis. The method, boiled down: as §1

T1 sequence (P08183 whole entry): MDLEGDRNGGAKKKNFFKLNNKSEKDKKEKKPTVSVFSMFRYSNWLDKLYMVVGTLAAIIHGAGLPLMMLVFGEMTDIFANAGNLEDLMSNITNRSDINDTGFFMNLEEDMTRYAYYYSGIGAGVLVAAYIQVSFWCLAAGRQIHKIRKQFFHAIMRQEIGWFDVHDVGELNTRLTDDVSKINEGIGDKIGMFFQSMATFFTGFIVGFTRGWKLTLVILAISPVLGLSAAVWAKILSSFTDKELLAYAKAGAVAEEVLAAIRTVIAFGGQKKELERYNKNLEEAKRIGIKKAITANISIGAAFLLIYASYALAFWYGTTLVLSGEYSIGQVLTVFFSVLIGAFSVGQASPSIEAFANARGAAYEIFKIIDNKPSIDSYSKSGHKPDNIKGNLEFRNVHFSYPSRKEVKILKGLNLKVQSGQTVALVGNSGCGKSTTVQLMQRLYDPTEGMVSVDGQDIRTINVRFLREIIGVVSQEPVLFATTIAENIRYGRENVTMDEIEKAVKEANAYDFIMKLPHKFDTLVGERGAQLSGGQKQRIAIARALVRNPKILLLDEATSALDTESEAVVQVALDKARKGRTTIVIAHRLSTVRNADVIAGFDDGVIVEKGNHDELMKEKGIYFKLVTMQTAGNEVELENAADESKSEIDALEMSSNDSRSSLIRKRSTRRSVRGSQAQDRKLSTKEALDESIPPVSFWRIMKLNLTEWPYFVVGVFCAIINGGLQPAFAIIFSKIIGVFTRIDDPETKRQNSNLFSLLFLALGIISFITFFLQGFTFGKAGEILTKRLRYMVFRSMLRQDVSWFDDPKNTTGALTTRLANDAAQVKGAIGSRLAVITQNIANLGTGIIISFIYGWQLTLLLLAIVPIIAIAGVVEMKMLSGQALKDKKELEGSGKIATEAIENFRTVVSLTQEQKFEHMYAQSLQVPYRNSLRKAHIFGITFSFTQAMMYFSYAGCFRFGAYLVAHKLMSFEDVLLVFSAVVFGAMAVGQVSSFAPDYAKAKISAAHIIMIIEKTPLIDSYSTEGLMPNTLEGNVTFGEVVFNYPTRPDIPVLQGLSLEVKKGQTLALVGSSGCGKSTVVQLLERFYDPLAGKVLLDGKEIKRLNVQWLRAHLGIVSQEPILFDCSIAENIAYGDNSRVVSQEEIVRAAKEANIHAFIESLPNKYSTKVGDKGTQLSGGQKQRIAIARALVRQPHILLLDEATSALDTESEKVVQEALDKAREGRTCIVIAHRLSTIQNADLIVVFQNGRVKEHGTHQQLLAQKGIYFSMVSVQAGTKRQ
P-gp (ABCB1), sequence (P08183 whole entry): as above

Regarding `CC=C1CN(C)C2Cc3c([nH]c4ccccc34)C(c3cc4[nH]c5c(c4cc3OC)CCN3CC4CC(CC)C3C5(C(=O)OC)C4)CC1C2C(=O)OC` (stereo not given) [VOACAMINE], the Activity result is given as “Toxic” in series [1]; “Non-toxic” in series [2]; “Non-toxic” in series [5]; “Toxic” in series [6]; “Toxic” in series [7]; “Non-toxic” in [8]. For the same compound, the Activity result is “Non-toxic” in series [10]; “Non-toxic” in series [11]; “Non-toxic” in [12]; “Non-toxic” in series [17]; “Non-toxic” in series [18]; “Toxic” in [20]. For the same compound, the “inhibition (INH)” value in series [3], in series [4], in series [9], in series [13], in [14] and in series [15] was “Active” throughout. Besides, the “inhibition (INH)” value in [16] is recorded as “Active”. Also, in series [19], the viability at 72 h, 1 ug/mL turned out to be 50%.
